STAT3 activator: IL-6 driven STAT3 reporter potentiators, primary screen, U3A cells, luciferase, luminescence, MLSCN library | IL-6 STAT3-luciferase reporter; 100% = signal with IL-6 EC80 alone | activation (% of control), % at 5.6 µM | hit rate 0.91% among 190,000 | AID 871, 2007;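 active = activation above the screen-wide mean of compound activation plus 3 SD, cut at about 130% in these data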
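Detection: reporter luminescence signal / Assay system: STAT1-lacking human U3A cells, STAT3 luciferase reporter / Incubation: compound pre-incubation 1 h before IL-6, then 6 h stimulation at 37 °C / Control set: IL-6-only high control / Read-out: % activation relative to IL-6 control / Probe or stimulus: Interleukin-6, 33 ng/mL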
hK5 inh: human KLK5 protease inhibitors, primary screen, biochemical, 1536-well. recombinant hK5, fluorogenic AMC substrate cleavage. hit rate 0.59% among 210,000. inhibition, % at 5 µM. Kallikrein-5 (Homo sapiens), Q9Y337;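 active = inhibition of 40% or more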
AHR act: AHR activators, primary screen, cell-based, luminescence, luciferase reporter, human; Aryl hydrocarbon receptor (Homo sapiens), P35869; AHR-responsive luciferase reporter cells; hit rate 2.5% among 320,000; activation, % at 5 µM; in the data active = activation above about 47%
FXIa inh: human FXIa protease inhibitors, primary screen, biochemical, 1536-well | Coagulation factor XI (Homo sapiens), P03951 | purified FXIa, Boc-Glu-Ala-Arg-AMC fluorogenic substrate | inhibition, % at 5 µM | hit rate 0.14% among 220,000 | AID 798, 2007;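 active = inhibition of at least 40%; inactive = inhibition below 40%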;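 also: fluorescence of freed AMC excited at 355 nm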
Thrombin inh: human alpha-thrombin inhibitors, primary screen, counter-screen for coagulation protease inhibitor project, biochemical, 1536-well, fluorogenic AMC substrate | Prothrombin (Homo sapiens), P00734 | Boc-VPR-AMC fluorogenic substrate cleavage | inhibition, % at 5 µM | hit rate 0.26% among 220,000;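 active = inhibition at or above 40%; inactive = inhibition below 40%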
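System: human alpha-thrombin protein; Compound dosing: one concentration per compound, 5 µM, with 0.2% DMSO; Timing: reaction at room temperature; Technique: AMC fluorescence, 355/460 nm; Controls: enzyme without compound as high, wells lacking enzyme as low.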
FXIIa inh 1536: human FXIIa protease inhibitors, primary screen, biochemical, 1536-well; Coagulation factor XII (Homo sapiens), P00748; inhibition, % at 5 µM; AID 800, 2007; purified FXIIa, Boc-QGR-AMC fluorogenic substrate, 2 h; hit rate 0.3% among 220,000; in the data active = inhibition above about 40%
Target sequence (P00748 20-372 limits assumed): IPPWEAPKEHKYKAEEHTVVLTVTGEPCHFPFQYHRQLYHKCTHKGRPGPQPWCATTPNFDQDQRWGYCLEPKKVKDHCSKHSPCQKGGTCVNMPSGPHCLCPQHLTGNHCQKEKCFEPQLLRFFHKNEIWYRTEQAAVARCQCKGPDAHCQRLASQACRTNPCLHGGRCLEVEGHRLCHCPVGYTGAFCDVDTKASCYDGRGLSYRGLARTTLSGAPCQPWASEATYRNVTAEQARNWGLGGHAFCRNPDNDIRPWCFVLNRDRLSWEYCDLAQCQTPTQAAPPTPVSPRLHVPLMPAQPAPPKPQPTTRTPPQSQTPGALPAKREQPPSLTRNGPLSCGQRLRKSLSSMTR
Target sequence (P00748 373-615 limits assumed): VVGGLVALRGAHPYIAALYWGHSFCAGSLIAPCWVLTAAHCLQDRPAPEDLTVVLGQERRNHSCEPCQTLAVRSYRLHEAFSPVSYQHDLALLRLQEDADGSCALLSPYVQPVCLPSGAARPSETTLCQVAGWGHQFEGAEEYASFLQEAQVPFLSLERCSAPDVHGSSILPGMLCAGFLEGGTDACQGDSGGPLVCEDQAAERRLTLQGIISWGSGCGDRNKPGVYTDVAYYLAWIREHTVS
Each line names hits and unclear results; the compound was inactive in the other large screens. A selection: hits, their analogues and other compounds. The true share with any hit is near 3.5%.

Cc1ccc(Nc2nnc(SCC(=O)c3ccc(Br)s3)s2)c(C)c1	AHR act 60
CC1CCCCN1CCNC(=O)c1cc2c(-c3ccccc3F)nn(C)c2s1 (stereo unspecified)	none
COc1cc2c(cc1NC(=O)CSc1nccn1C)oc1ccccc12	AHR act 77.8
Cc1ccc(-c2nc3ccccc3[nH]2)s1	AHR act 55
N#Cc1c(/N=C/c2ccco2)sc2c1CCC2	Thrombin inh 104
O=C(COc1ccc2c(c1)OCO2)NCc1cccs1	AHR act 49 (no result: STAT3 activator, hK5 inh, FXIa inh, Thrombin inh, FXIIa inh 1536)
COC(=O)c1[nH]c2cc(OC)ccc2c1NC(=O)CCN1CCSCC1	none
CCc1cc2c(SCC(=O)N(C)C3CCS(=O)(=O)C3)ncnc2s1 (stereo unspecified)	FXIa inh 51 (no result: STAT3 activator)
CCOC(=O)C1=C(C)Nc2ccccc2N=C1NC(=O)c1cc(C)on1	none (no result: STAT3 activator, hK5 inh, FXIa inh, Thrombin inh, FXIIa inh 1536)
C/C(=N/NC(=O)c1ccc(Br)o1)c1cccc(NC(=O)c2ccc(F)cc2)c1	none (no result: STAT3 activator, hK5 inh, FXIa inh, Thrombin inh, FXIIa inh 1536)
CC(C)c1ccc(-c2noc(C3CCCN(C(=O)c4ccc(F)cc4F)C3)n2)cc1 (stereo unspecified)	Thrombin inh 61
CCn1c(O)c(C2=c3ccccc3=NC2=O)c2cc(Br)ccc21	STAT3 activator 133.9
C=CC#CC1(O)CC(C)N(C)CC1C (stereo unspecified)	hK5 inh 45.6
COc1cc2c(cc1NC(=S)Nc1ccccc1C)oc1ccccc12	none
COc1cc2c(cc1NC(=O)COC(=O)[C@@H](NS(=O)(=O)c1cccc(Cl)c1)C(C)C)oc1ccccc12	AHR act 57
CCc1ccc2c(CC(=O)NNC(=O)c3ccncc3)coc2c1	none (no result: STAT3 activator, hK5 inh, FXIa inh, Thrombin inh, FXIIa inh 1536)
COc1cc(NC(=O)c2ncn[nH]2)cc(OC)c1OC	none (no result: AHR act)
COc1cc(/C=N/Nc2nc3ccccc3s2)ccc1OC(=O)c1ccccc1F	AHR act 78
S=C(NCC1CCCO1)Nc1cccc(Cl)c1 (stereo unspecified)	none
O=C1Nc2ccccc2O/C1=C\c1c(F)cccc1Cl	AHR act 49 (no result: STAT3 activator, hK5 inh, FXIa inh, Thrombin inh, FXIIa inh 1536)
Brc1cc2c(cc1/C=N/Nc1nc3ccccc3s1)OCO2	none
Cc1ccccc1Cn1ccc(NC(=O)c2cnn3c(C(F)(F)F)cc(-c4ccco4)nc23)n1	AHR act 48
N/C(=N\OC(=O)c1ccc(F)cc1)c1ccccc1	AHR act 59.9
Cc1ccc2[nH]c3c(c2c1)CN(C(=O)CN1CCCCC1)CC3	none (no result: STAT3 activator)
N#CC(C(=O)Nc1ccccc1)=C1Nc2ccccc2N1	AHR act 78
CC(C)C(=O)NCCSc1c[nH]c2ccccc12	none
CSC1=NC(C(Cl)(Cl)Cl)N=C(c2ccc(C)cc2)N1 (stereo unspecified)	AHR act 67
CCCCCCNC(=O)c1c(O)c2cccc3c2n(c1=O)CCC3	none
Cc1csc2ncc(C(=O)Nc3ccc4c(c3)OCCO4)c(=O)n12	none (no result: STAT3 activator, hK5 inh, FXIa inh, Thrombin inh, FXIIa inh 1536)
Cc1ccc2[nH]c3c(c2c1)CN(C(=O)CN1CCCc2ccccc21)CC3	STAT3 activator 133
Cn1c(CC(=O)Nc2ccccc2)c(Sc2ccccc2)c2ccccc21	STAT3 activator 134.9
CC1CCCC(NC(=O)COC(=O)c2sc3ccccc3c2Cl)C1C (stereo unspecified)	none
Fc1ccc(-n2nnc(-c3ccnc4ccccc34)n2)cc1	AHR act 54 (no result: STAT3 activator)
COc1ccc(S(=O)(=O)N2CCC(NC(=O)c3ccccc3)CC2)cc1	none (no result: STAT3 activator, hK5 inh, FXIa inh, Thrombin inh, FXIIa inh 1536)
CCOc1ccc(N=C(/C(C(=O)C(=O)N2CCOCC2)=C(\O)c2ccccc2)c2ccccc2)cc1	none
CC1(C)O[C@@H]1COc1c2ccoc2cc2oc(=O)ccc12	AHR act 70
COc1ccc(Nc2nc(N3CCCC3)c3ccccc3n2)cc1	AHR act 50
COc1ccc(S(=O)(=O)N2Cc3ccccc3CC2C(=O)Nc2nccs2)cc1OC (stereo unspecified)	none

Source: PubChem (several laboratories)
